Measured values: paper PMC6859084 (Drug Design, Development and Therapy, 2019)
Read-outs that look alike come from different tables or passages of the source.

Key:
[1] = Pharmacokinetics after single oral dose of FDC or loose combination; format: in vivo, human; details: FDC to loose combination
How it was run: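 Healthy subjects, randomized open-label two-period crossover with 14-day washout, fasted overnight, single oral dose with 200 mL water. Heparinized blood drawn pre-dose to 72 h, centrifuged 1,800 rpm 8 min at 4°C, plasma mixed 1:1 with 5% formic acid, stored −70°C. LC-MS/MS (C18, positive ESI, MRM), validated 0.5–200 ng/mL. Non-compartmental parameters; log-transformed GMR from linear mixed-effects model.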

[2] = previously reported; cited from earlier work
LDL-C = details: cited from earlier work

SMILES | AUClast Geometric Mean Ratio (90% CI) [1] | Cmax Geometric Mean Ratio (90% CI) [1] | half-life [2] [h] | LDL-C reduction (LDL-C; first week after rosuvastatin administration) [%] | LDL-C reduction (LDL-C; second week after rosuvastatin administration) [%]
N[C@@H](CC(=O)N1CCc2c(nc(C(F)(F)F)nc2C(F)(F)F)C1)CN1CC(F)(F)CCC1=O [Gemigliptin] | 1.02 (0.96–1.09) | 1.08 (0.99–1.18) | 17 |  | 
CC(C)c1nc(N(C)S(C)(=O)=O)nc(-c2ccc(F)cc2)c1/C=C/[C@@H](O)C[C@@H](O)CC(=O)O [Rosuvastatin] | 1.02 (0.95–1.09) | 1.09 (0.96–1.22) |  | 64 | 90
